{"source": "paper PMC11564564", "about": "(Scientific Reports, 2024)", "key": {"[1]": {"test_system": "ESBL-producing strains (E. coli, K. pneumoniae, and P. aeruginosa)", "experiment": "MIC, summary across ESBL-producing strains", "format": "cell-based", "method_in_brief": "(§1)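 MIC was set by serial dilution of test compound, with three replicates per concentration. Strains were clinical E. coli, K. pneumoniae and P. aeruginosa isolates, identified biochemically and confirmed as ESBL producers by double disc synergy test (ceftazidime and cefotaxime discs 20 mm from amoxicillin/clavulanate on Mueller Hinton agar, 37 °C, 18–20 h).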"}, "ESBL-producing E. coli": {"test_system": "ESBL-producing E. coli", "experiment": "MIC by serial dilution, ESBL E. coli", "format": "cell-based", "details": "Escherichia coli, read-out: Minimum inhibitory concentration (MIC), E. coli", "method_in_brief": "as §1"}, "Solubility in DMSO": {"experiment": "Solubility in DMSO", "format": "physicochemical"}, "human red blood cells": {"test_system": "human red blood cells", "experiment": "Hemolytic", "format": "cell-based", "details": "Erythrocyte, 1 h, read-out: IC50, Human RBC's", "method_in_brief": "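Blood from a healthy donor was collected in EDTA. RBCs were pelleted at 14,000 rpm for 5 min, and 200 µL of pellet was resuspended in 9.8 mL PBS, pH 7.2. 100 µL suspension plus 100 µL test solution (200–1 µg/mL) were incubated 1 h at 35 °C, then spun at 10,000 rpm for 10 min. Supernatant haemoglobin was read at 540 nm. Triton X-100 and PBS defined 100% and 0% hemolysis.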"}, "[2]": {"test_system": "ESBL-producing P. aeruginosa", "experiment": "MIC by serial dilution, ESBL P. aeruginosa", "format": "cell-based", "details": "Pseudomonas aeruginosa, read-out: Minimum inhibitory concentration (MIC), P. aeruginosa", "method_in_brief": "(§2)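 Bacterial isolates were confirmed ESBL-positive by double disc synergy test. For that test, a 0.5 McFarland suspension was swabbed onto Mueller Hinton agar, and ceftazidime and cefotaxime (30 μg) discs were placed 20 mm from an amoxicillin/clavulanate (30 μg) disc. Plates were incubated at 37 °C for 18-20 h, and an enhanced zone indicated ESBL. Test compounds were dissolved in appropriate solvents, and MIC was determined by serial dilution, three replicates per concentration.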"}, "[3]": {"test_system": "ESBL-producing K. pneumoniae", "experiment": "MIC by serial dilution, ESBL K. pneumoniae", "format": "cell-based", "details": "Klebsiella pneumoniae, read-out: Minimum inhibitory concentration (MIC), K. pneumoniae", "method_in_brief": "as §2"}, "Brine shrimp lethality": {"experiment": "Brine shrimp lethality", "details": "Artemia salina (brine shrimp), in vivo", "method_in_brief": "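Artemia salina eggs were hatched for 24 h in aerated, lit salt water (27 g table salt per 3 L). Ten nauplii went into each tube with test compound at 1–200 µg/mL in 300 µL total. After 24 h, survivors were counted under a magnifier and percent mortality calculated. IC50 came from Finney analysis.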"}, "tuberculosis": {"test_system": "tuberculosis", "details": "cited from earlier work"}}}
{"smiles": "COc1cc(C=Nc2ccc([N+](=O)[O-])cc2)ccc1O", "note": "[SB-1, 2-Methoxy-4-((4-nitrophenylimino)methyl)phenol]", "values": [{"measurement": "MIC", "setting": "[1]", "result": 125, "unit": "µg/mL"}, {"measurement": "MIC", "setting": "ESBL-producing E. coli", "result": 125, "unit": "µg/mL"}, {"measurement": "Solubility in DMSO", "setting": "Solubility in DMSO", "result": "Soluble in DMSO"}, {"measurement": "IC50", "setting": "human red blood cells", "result": "> 200", "unit": "µg/mL"}, {"measurement": "MIC", "setting": "[2]", "result": 125, "unit": "µg/mL"}, {"measurement": "MIC", "setting": "[3]", "result": 125, "unit": "µg/mL"}, {"measurement": "IC50 at 24 h", "setting": "Brine shrimp lethality", "result": 50.5, "unit": "µg/mL"}]}
{"smiles": "COc1cc(C=Nc2ccccc2Br)ccc1O", "note": "[SB-2, 4-((2-Bromophenylimino)methyl)-2-methoxyphenol]", "values": [{"measurement": "MIC", "setting": "[1]", "result": 250, "unit": "µg/mL"}, {"measurement": "MIC", "setting": "ESBL-producing E. coli", "result": 250, "unit": "µg/mL"}, {"measurement": "Solubility in DMSO", "setting": "Solubility in DMSO", "result": "Soluble in DMSO"}, {"measurement": "MIC", "setting": "[2]", "result": 250, "unit": "µg/mL"}, {"measurement": "MIC", "setting": "[3]", "result": 250, "unit": "µg/mL"}]}
{"smiles": "COc1cc(C=Nc2ccc(C)cc2Cl)ccc1O", "note": "[SB-3, 4-((2-Chloro-4-methylphenylimino)methyl)-2-methoxyphenol]", "values": [{"measurement": "MIC", "setting": "[1]", "result": 125, "unit": "µg/mL"}, {"measurement": "MIC", "setting": "ESBL-producing E. coli", "result": 125, "unit": "µg/mL"}, {"measurement": "Solubility in DMSO", "setting": "Solubility in DMSO", "result": "Soluble in DMSO"}, {"measurement": "IC50", "setting": "human red blood cells", "result": "> 200", "unit": "µg/mL"}, {"measurement": "MIC", "setting": "[2]", "result": 125, "unit": "µg/mL"}, {"measurement": "MIC", "setting": "[3]", "result": 125, "unit": "µg/mL"}]}
{"smiles": "COc1cc(C=Nc2cccc(O)c2)ccc1O", "note": "[SB-4, 4-((3-Hydroxyphenylimino)methyl)-2-methoxyphenol]", "values": [{"measurement": "MIC", "setting": "[1]", "result": 125, "unit": "µg/mL"}, {"measurement": "MIC", "setting": "ESBL-producing E. coli", "result": 125, "unit": "µg/mL"}, {"measurement": "Solubility in DMSO", "setting": "Solubility in DMSO", "result": "Soluble in DMSO"}, {"measurement": "MIC", "setting": "[2]", "result": 125, "unit": "µg/mL"}, {"measurement": "MIC", "setting": "[3]", "result": 125, "unit": "µg/mL"}]}
{"smiles": "COc1cc(C=Nc2ccc(Cl)cc2Cl)ccc1O", "note": "[SB-5, 4-((2,4-Dichlorophenylimino)methyl)-2-methoxyphenol]", "values": [{"measurement": "MIC", "setting": "[1]", "result": 125, "unit": "µg/mL"}, {"measurement": "MIC", "setting": "ESBL-producing E. coli", "result": 125, "unit": "µg/mL"}, {"measurement": "Solubility in DMSO", "setting": "Solubility in DMSO", "result": "Soluble in DMSO"}, {"measurement": "IC50", "setting": "human red blood cells", "result": "> 200", "unit": "µg/mL"}, {"measurement": "MIC", "setting": "[2]", "result": 125, "unit": "µg/mL"}, {"measurement": "MIC", "setting": "[3]", "result": 125, "unit": "µg/mL"}, {"measurement": "IC50 at 24 h", "setting": "Brine shrimp lethality", "result": 45.7, "unit": "µg/mL"}]}
{"smiles": "[H]/N=C(/N)N[C@H]1[C@H](O)[C@@H](O)[C@H](O[C@@H]2O[C@@H](C)[C@](O)(C=O)[C@H]2O[C@@H]2O[C@@H](CO)[C@H](O)[C@@H](O)[C@@H]2NC)[C@@H](N/C(N)=N\\[H])[C@@H]1O", "note": "[streptomycin]", "values": [{"measurement": "MIC, antituberculosis activity", "setting": "tuberculosis", "result": 10.7, "unit": "µM"}]}
